High-throughput results: PubChem BioAssay, several laboratories
This is a sample that favours compounds with a hit; in the whole collection about 1.5% have one here.
m5-HT2A agonist = mouse Htr2a agonists via beta-arrestin recruitment, primary screen, cell-based, luminescence | AID 624169, 2012 | activation, % at 7.6 µM | actives 0.66% (n = 360,000) | CHO-K1 mHTR2A beta-arrestin complementation; percent of 30 µM serotonin response;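 active = activation above a run cutoff, the mean activation of all tested compounds plus 3 SD, cut at about 14% in these data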;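 note: 0% = plate median of compound wells and 100% = 30 µM serotonin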
APJ agonist = agonists of human apelin receptor APJ, primary screen, CHO-K1 cells, PathHunter beta-arrestin, luminescence; P35414; 0% DMSO wells, 100% apelin; activation, % at 20 µM; actives 0.11% (n = 330,000);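 active = activation more than six SD over the plate average, tested at 20 µM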;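 note: 0% = DMSO alone and 100% = apelin-13 at 10 nM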
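Material: engineered CHO-K1 APJ arrestin reporter cells; amount: 1000 CHO-K1 reporter cells seeded per well; incubation: compound stimulation 90 min at 25 °C, detection 60 min; signal: luminescent beta-gal fragment complementation, chemiluminescent substrate; read-out basis: APJ agonist activity; controls: DMSO-only wells as negative, 10 nM Apelin-13 as positive control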
NTR1 agonist = agonists of human NTR1, primary screen, imaging, U2OS cells, beta-arrestin-GFP, high content. NTR1-U2OS beta-arrestin-GFP spot imaging, agonist mode. activation, % at 20 µM. actives 0.17% (n = 330,000);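 active = activation at or above 40% of the spot to cytoplasm intensity ratio, with at least 20 cells analyzed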;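 note: 0% = DMSO without peptide and 100% = 100 nM NTR1 peptide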
CCR6 antag = CCR6 receptor antagonists, primary screen, cell-based, CHO-K1, luminescence, beta-arrestin, uHTS. actives 0.49% (n = 340,000). C-C chemokine receptor type 6 (Homo sapiens), P51684. inhibition, % at 20 µM. CHO-K1 CCR6 PathHunter beta-arrestin, CCL20-stimulated;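 active = compounds whose inhibition of the agonist-driven luminescence signal at 20 µM reaches about 50%, limit read from the data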;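 note: cells stimulated with CCL20 at 14 nM final; plate controls were DMSO with CCL20 for no effect and DMSO without agonist for full effect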
CXCR6 inh = CXCR6 receptor inhibitors, primary screen, cell-based, beta-arrestin, luminescence, CHO-K1 PathHunter, 1536-well | C-X-C chemokine receptor type 6 (Homo sapiens), O00574 | inhibition, % at 20 µM | AID 602244, 2012 | actives 0.36% (n = 360,000); in the data active = inhibition above about 34%, passing the limit was not always enough;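 note: antagonist mode with CXCL16 agonist at 10 nM final; 0% = 10 nM CXCL16 with DMSO and 100% = unstimulated wells without agonist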
Target sequence (O00574 whole entry, looked up): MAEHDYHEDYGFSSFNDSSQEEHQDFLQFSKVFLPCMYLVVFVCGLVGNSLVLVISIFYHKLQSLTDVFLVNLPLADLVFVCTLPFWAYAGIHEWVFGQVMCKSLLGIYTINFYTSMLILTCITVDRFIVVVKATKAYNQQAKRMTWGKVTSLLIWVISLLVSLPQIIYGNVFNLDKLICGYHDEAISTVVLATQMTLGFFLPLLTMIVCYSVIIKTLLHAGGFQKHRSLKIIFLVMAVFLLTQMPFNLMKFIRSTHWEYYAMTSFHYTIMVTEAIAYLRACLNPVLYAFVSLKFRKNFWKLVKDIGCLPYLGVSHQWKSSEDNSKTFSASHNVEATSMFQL
APJ antagonist = antagonists of human apelin receptor APJ, primary screen, CHO-K1 cells, beta-arrestin complementation, luminescence; AID 2521, 2010; P35414; actives 0.32% (n = 330,000); inhibition, % at 20 µM;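 active = inhibition above about 40% at 20 µM, limit read from the data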;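 note: cells challenged with 10 nM apelin-13 agonist together with compound; plate controls were apelin-13 plus DMSO wells for no effect and DMSO wells lacking apelin-13 for full effect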
Active calls of the source: *; / = no result shown.

SMILES	m5-HT2A agonist	APJ agonist	NTR1 agonist	CCR6 antag	CXCR6 inh	APJ antagonist
Cc1cc(C)nc(SCc2cc(=O)c(OC(=O)c3ccc(Cl)c([N+](=O)[O-])c3)co2)n1	-3	1	4	13	21	58*
Cc1ccc(S(=O)(=O)N/N=C/c2cccc([N+](=O)[O-])c2)cc1	1	-9	0	37	9	51*
CC(=O)Oc1ccc(N2C(=O)c3cccc4c([N+](=O)[O-])ccc(c34)C2=O)cc1	-2	-1	3	65*	16	34
CCCC(=O)N(C1CC(C)C(C#N)(C#N)C1(C#N)C#N)N(C)C (centres undefined)	-3	-5	2	94*	81*	32
Cn1c(N)c(C(=O)c2cc(-c3ccccn3)nc3ccccc23)c(=O)[nH]c1=O	-5	4	3	-1	4	56*
COc1cc(/C=N/NC(=O)c2cc(-c3cccc(OC(C)C)c3)nc3ccccc23)ccc1O	0	4	5	17	5	-9
Cc1cc(N(CCO)CCO)ccc1N=Nc1cc(F)ccc1F	-4	-9	2	44	30	61*
COc1ccc(C)c2sc(=NC(=O)c3cccc(N4C(=O)CCC4=O)c3)n(C)c12	6	4	6	25	-3	-17
COc1cc(/C=C/C(=O)N2C(=O)c3cccc(N)c3C2=O)cc(OC)c1OC	2	-5	-1	28	2	7
CCOc1cc(/C=C2\SC(=S)N(NS(=O)(=O)c3ccccc3)C2=O)ccc1O	-3	-6	1	40	31	39
C[C@@H]1CN([C@@H](C)CO)C(=O)c2cc(NC(=O)C3CC3)ccc2O[C@@H]1CN(C)Cc1ccc(Cl)c(Cl)c1	9	-3	2	2	-7	-11
COc1cc(-n2nc(C)c3c2OC(N)=C(C#N)C3c2ccccc2)c(Cl)c(Br)c1O (centres undefined)	-8	-7	1	70*	22	34
CC(=O)N(C1CC(C)C(C#N)(C#N)C1(C#N)C#N)N(C)C (centres undefined)	1	-2	4	78*	34	15
O=[N+]([O-])c1cccc(C=NNc2ccc3ccccc3n2)c1O	-12	/	/	60*	37*	/
Cc1ccc(C(C[N+](=O)[O-])n2nc(C)cc2C)cc1 (centres undefined)	2	5	51*	30	7	-19
COc1cc(C(=O)N2CCC2(C)C(=O)NC(C)C)cc(OC)c1OC (centres undefined)	1	/	/	/	0	/
CCOCC(=O)Nc1nc2ccc(C)cc2s1	-1	-6	0	13	-7	6
CCCc1nnc(NC(=O)CCC(=O)N2CCN(S(=O)(=O)c3ccc(C)cc3)CC2)s1	3	-4	0	5	-3	-3
CCN(CC)S(=O)(=O)c1ccc(O)c(NC(=O)CN2CCc3ccccc3C2)c1	-2	-1	2	10	-17	-3
COc1ccccc1NC(=O)C(C)OC(=O)C1CCN(S(=O)(=O)c2ccc(C)c(C)c2)CC1 (centres undefined)	-1	-3	5	9	-8	-4
C=CCN1C(=O)/C(=C/c2ccc(OC(C)=O)c(OCC)c2[N+](=O)[O-])SC1=S	-3	/	/	54*	42*	/
CCc1ccc(C(O)c2ncc(-c3cccc(F)c3)[nH]2)cc1 (centres undefined)	-4	/	/	/	-7	/
Nc1cccc2c1C(=O)N(C(=O)/C=C/c1cccc(Br)c1)C2=O	0	/	/	64*	38*	/
O=C(NC(=S)N1CCN(c2ccc(Cl)cc2[N+](=O)[O-])CC1)c1cccs1	-8	/	/	/	43*	/
OCC[C@H]1C[C@@H](O)[C@H](O)[C@]2(CCCO2)O1	-21	2	0	-3	-5	15
SMILES	m5-HT2A agonist	APJ agonist	NTR1 agonist	CCR6 antag	CXCR6 inh	APJ antagonist
C(=C1/CCCC2=C1Nc1ncnn1C2c1ccccc1)/c1ccccc1 (centres undefined)	/	0	73*	/	/	12
Cn1c(=O)c(Nc2ccc(O)cc2)c2c3c(cccc31)C(=O)c1ccccc1-2	-2	-3	2	54*	29	10
Cc1ccc(C)c2sc(NC(=O)c3nc4ccccc4s3)nc12	6	-3	3	51*	38	16
N#CC1=C(SCC(=O)Nc2cccc3cccnc23)NC(=O)C(C#N)C12CCCCC2 (centres undefined)	16*	-1	4	-6	-16	-17
O=C(c1cccs1)c1no[n+]([O-])c1C(=O)c1cccs1	1	30*	20	4	-11	-7
CSc1ncccc1C(=O)OCC(=O)NC1CCC(C)CC1 (centres undefined)	2	-5	0	11	3	3
COC(=O)Cc1ccc(OC2(C)CCN(Cc3csc4ccccc34)C2)cc1 (centres undefined)	-8	/	/	/	0	/
CN(C)c1nc(=NCc2cccs2)ss1	-20	/	/	111*	92*	/
COc1ccc(NC(=O)CN(C)C(=O)c2ccc(NS(=O)(=O)c3ccc(F)cc3)cc2)cc1	0	4	0	5	7	26
Cc1cc(C)c2c(=O)n(CC(=O)NCCCN3CCOCC3)sc2n1	10	0	4	-10	-18	-120
CCN(CC)CCCN1C(=O)C(O)=C(C(=O)c2ccco2)C1c1ccc(OC(C)C)cc1 (centres undefined)	3	2	-3	93*	1	-15
Oc1c(Br)cc(Br)c2cccnc12	-2	/	/	56*	31	/
O=C(c1ccccc1)c1ccc(NCCCn2ccnc2)c([N+](=O)[O-])c1	5	-5	3	11	3	5
COc1cc(/C=C2\SC(=S)N(c3cccnc3)C2=O)ccc1O	0	-9	0	75*	65*	53*
CC(CCC(C)C(C)(C)C)[C@@H]1CC[C@H]2C3C[C@H](OS(O)(=S)=S)[C@H]4C[C@H](OS(O)(=S)=S)[C@@H](OS(O)(=S)=S)C[C@]4(C)[C@H]3CC[C@]12C (some centres undefined) (tested in a mixture with another compound)	14	6	3	57*	20	10
Cc1nc2ccc(C(=O)N/N=C/c3cc([N+](=O)[O-])ccc3O)cc2[nH]1	3	-3	0	59*	10	20
CN(C)c1ccc(O)c2c1CC1CC3C(N(C)C)C(=O)C(C(N)=O)=C(O)[C@@]3(O)C(=O)C1=C2O (some centres undefined)	1	-4	2	9	4	16
O=C(c1ccccc1)c1coc2c1C(=O)c1ccccc1C2=O	2	9	-1	4	-5	-36
CC1(C)CC(=O)C2=C(C1)OC(N)=C(C#N)C21CCN(Cc2ccccc2)CC1	-3	7	-2	7	-1	-18
